TRPC6 inh: mouse TRPC6 channel inhibitors, primary screen, cell-based, HEK293, membrane potential dye. 1.1% of 310,000 active. Short transient receptor potential channel 6 (Mus musculus), Q61143. B-score at 10 µM. AID 2553, 2010. ACh-evoked depolarization; active compounds read low;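 active = B-score under library mean minus 3 SD, initial fluorescence not abnormally high, positive integrated signal ratio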;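 also: B-score derived from integrated fluorescence ratio over the kinetic read; more negative B-score means stronger inhibition of depolarization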
TRPC4 potent: positive allosteric modulators of TRPC4, primary screen, cell-based, mouse TRPC4beta, HEK293 mu-opioid, Fluo-4 calcium; B-score at 10 µM; Short transient receptor potential channel 4 (Mus musculus), Q9QUQ5; AID 2227, 2009; 0.42% of 310,000 active; DAMGO EC20, Fluo-4 Ca2+ flux; active compounds read high;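 active = B-score of calcium response area above 5 SD of library B-scores, with initial fluorescence ratio within 5 SD of library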;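 also: B-score of integrated fluorescence ratio over time as area under calcium response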
TRPC4 inh: inhibitors of mouse TRPC4 channel, primary screen, Fluo4 calcium, HEK293 TRPC4beta/mu-opioid cells | DAMGO-evoked Fluo4 calcium flux; active compounds read low | B-score at 10 µM | 0.39% of 300,000 active | AID 2247, 2010 | Short transient receptor potential channel 4 (Mus musculus), Q9QUQ5;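 active = B-score over 3 SD under the library average, no early fluorescence shift, positive overall ratio signal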
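Assay system – HEK293 line stably carrying TRPC4beta and mu-opioid receptor · Doses – single dose · Detection – Fluo4 calcium-dye fluorescence, kinetic read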
TRPC4 agonist: activators of mouse TRPC4 channel, primary screen, Fluo4 calcium, HEK293 TRPC4beta/mu-opioid cells. Short transient receptor potential channel 4 (Mus musculus), Q9QUQ5. Fluo4 calcium fluorescence; active compounds read high. B-score at 10 µM. 0.49% of 310,000 active;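 active = B-score above 5 SD of library B-scores, and initial fluorescence ratio not above library mean plus 5 SD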;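 also: positive B-score marks a calcium rise read as TRPC4 activation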
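Technique: kinetic Fluo4 calcium fluorescence; Test system: TRPC4beta and mu-opioid receptor HEK293 stable cells; Measure: B-scored integrated calcium fluorescence ratio; Benchmarks: low control buffer alone, high control maximal DAMGO; Schedule: 45 min room-temperature Fluo4 loading, 110 s read.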
TRPC6 activator: mouse TRPC6 channel activators, primary screen, cell-based, HEK293, membrane potential dye. HEK293-TRPC6 membrane potential dye fluorescence; active compounds read high. B-score at 10 µM. 0.13% of 310,000 active. AID 2550, 2010;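 active = B-score of the integrated fluorescence ratio above library mean plus 3 SD, and starting fluorescence ratio within library mean plus 5 SD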;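 also: higher score means more depolarization so channel activation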
Yeast superoxide: reduction of superoxide in aged yeast, primary screen, HTS | 0.18% of 330,000 active | superoxide response (% of plate mean), % at 10 µM | S. cerevisiae aged cells, superoxide DHE fluorescence; active compounds read low;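 active = superoxide response under a set limit, about three screen SD below normal, cut at about 65% in these data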;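 also: yeast aged for seven days with compound at 30 °C before DHE staining; 100% = average MFI of all compound-treated wells on the plate with controls excluded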
* = called active by the depositor; i = inactive; nt = no result given. Rows were chosen to be rich in hits. Some 2.3% of all compounds tested hit in one or more screens of this group.

SMILES	TRPC6 inh	TRPC4 potent	TRPC4 inh	TRPC4 agonist	TRPC6 activator	Yeast superoxide
O=C(COc1cccc2ccccc12)N/N=C/c1ccccc1OCc1ccc(C(=O)O)cc1	i	i	-5*	i	i	103.0
Cc1cc2ccccn2c1C(=O)c1nc(NCc2ccco2)ncc1Cl	i	13*	i	i	i	115.4
CC(C)(C)c1cc(C(=O)CCN2CCOCC2)cc(C(C)(C)C)c1O	i	11*	i	i	i	94.5
CCC(C)NC(=S)Nc1ccc2nc(N3CCOCC3)cc(C)c2c1 (centres undefined)	i	i	i	i	i	93.8
CCOC(=O)C1(Cc2ccccc2)CCN(Cc2ccc(C)s2)CC1	i	i	-8*	i	i	93.7
CN(CCOc1ccc(Br)cc1)CC(O)COc1ccc(C#N)cc1 (centres undefined)	i	i	i	i	i	96.2
Cc1ccc(C)c(OCCCCn2ccnc2)c1	i	i	i	133*	i	100.2
C=CCN(CC=C)CCOc1ccccc1	i	12*	i	i	i	102.2
Cc1cc(C)c(C(=O)c2ccc(C(=O)N(C(C)C)C(C)C)cc2)c(C)c1	i	10*	i	i	i	98.2
CCc1ccc(NC(=O)C(C)OC(=O)/C=C/c2ccc(O)c(OC)c2)cc1 (centres undefined)	nt	nt	nt	nt	nt	89.7
COc1ccc(CN(C)C(=O)Cc2c[nH]c3ccccc23)cc1	i	i	i	i	i	97.1
COc1ccc(C(CNC(=O)CN2C(=O)NC3(CCCC3)C2=O)N(C)C)cc1 (centres undefined)	i	i	i	134*	i	98.3
CC(C)Cn1c(O)c(N=NC(=O)c2cccc(S(=O)(=O)N3CCCCC3)c2)c2ccccc21	i	17*	i	i	i	108.5
Cn1cccc1/C=N/n1c(-c2ccco2)n[nH]c1=S	i	i	i	i	i	81.0
CN(C)CCOc1ccc2c(c1)Sc1ccccc1CC2=O	i	i	i	i	i	104.5
Cc1cc(NCc2ccccc2)nc(N2CCOCC2)n1	i	i	-6*	i	i	107.3
COc1ccc(N2C(=O)CC(Nc3ccc(C(=O)O)cc3)C2=O)cc1OC (centres undefined)	i	i	i	i	i	73.4
O=C(NCC1CCCO1)c1nn2c(C(F)(F)F)cc(-c3cccs3)nc2c1Cl (centres undefined)	i	i	i	i	i	89.1
Cc1ccsc1C(=O)OCC(=O)NCCNC(=O)COC(=O)c1sccc1C	i	i	-7*	i	i	98.3
O=C(CN1CCN(Cc2ccccc2)CC1)Nc1cccc(S(=O)(=O)N2CCCCCC2)c1	i	i	i	i	i	102.7
Cc1ccc(NC(=S)N(CCCN(C)C)Cc2cc3cc4c(cc3[nH]c2=O)OCO4)c(C)c1	i	i	-6*	i	i	85.0
Cc1cc(C)nc(SCC(=O)OC(C)C(=O)Nc2ccccc2)n1 (centres undefined)	i	i	i	i	i	98.0
CCOc1ccc(S(=O)(=O)Nc2cccc(C(=O)NCC(c3ccccc3)N(C)C)c2)cc1 (centres undefined)	i	i	i	198*	i	90.8
Cn1cccc1C(=O)NC(=O)COC(=O)c1ccc(O)cc1	i	i	i	i	i	98.0
COCC1CCN(Cc2cn(-c3ccccc3F)nc2-c2cc(C)sc2C)CC1	i	i	i	96*	i	101.8
SMILES	TRPC6 inh	TRPC4 potent	TRPC4 inh	TRPC4 agonist	TRPC6 activator	Yeast superoxide
Cc1cccc2nc(-c3cccnc3)c(Nc3ccccc3)n12	i	i	i	i	i	97.0
Fc1ccc(Nc2ncnc3sc4c(c23)CCC4)cc1	i	66*	i	i	i	82.1
CC(=NCCN1CCN(C(C)=C2C(=O)c3ccccc3C2=O)CC1)C1=C(O)CC(C)(C)CC1=O	i	14*	i	i	i	98.5
COc1ccccc1C(CNC(=O)c1cccc(NS(=O)(=O)c2ccc(C)c(F)c2)c1)N(C)C (centres undefined)	i	i	i	i	i	80.4
O=C(NNC(=O)c1cccc(S(=O)(=O)N2CCCCC2)c1)c1ccccc1	nt	nt	nt	nt	nt	94.6
Cc1ccc(N(Cc2cc3ccccc3[nH]c2=O)S(C)(=O)=O)cc1	i	i	i	i	i	96.3
COc1ccc(N2CCN(C(CNC(=O)C(C)C)c3ccc4c(c3)OCO4)CC2)cc1 (centres undefined)	i	i	i	51*	i	99.5
O=C(NNS(=O)(=O)c1ccc(F)cc1)C1CCN(S(=O)(=O)c2ccccc2)CC1	i	i	i	i	i	95.3
c1ccc(Cn2c3ccccc3c3nnc(SCCN4CCCCC4)nc32)cc1	i	i	i	i	i	107.2
Cc1csc(NC(=O)CSc2nc3[nH]ncc3c(=O)[nH]2)n1	i	i	i	i	i	110.7
CN1C(=O)C2(OCC(COc3ccc(Cl)cc3)O2)c2ccccc21 (centres undefined)	i	i	i	i	i	97.5
CCOC(=O)C1(CC2CCCCO2)CCN(Cc2c(C)cc(C)cc2-n2cccn2)CC1 (centres undefined)	i	i	i	106*	i	108.5
COc1ccc(OC)c(CNC(=O)C2CCCN(S(=O)(=O)N3CCC(C)CC3)C2)c1 (centres undefined)	i	i	i	i	i	80.6
O=C(NC(C(=O)N/N=C/c1cccnc1)c1n[nH]c(=O)c2ccccc12)c1ccccc1 (centres undefined)	i	i	i	53*	i	127.7
CCOC(=O)N1CCC(N2CCN(Cc3ccccc3)C(CCO)C2)CC1 (centres undefined)	i	i	i	i	i	92.5
Cn1nnnc1SCC(=O)N1c2ccccc2CCc2ccccc21	i	i	i	i	i	93.7
